Measurements from ChEMBL document CHEMBL1153230, “Synthesis and evaluation of 3-amino-6-aryl-pyridazines as selective CB(2) agonists for the treatment of inflammatory pain” (Bioorg Med Chem Lett, 2010).
Values after ≈ are worked out from the molar mass of the structure shown. Active and inactive are the calls of the source. The calls are words filed in the database; no cut-off is given here.

Experiments:
[1] = biological target: T1, Cannabinoid receptor 2 (Homo sapiens, UniProt P34972); assay: Agonist activity at human CB2 receptor relative to HU210; assay type: functional
Outline: (§1)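 Agonist pEC50 and efficacy at human receptor. Efficacy is expressed as a percentage relative to HU210 efficacy. Values are the mean of at least two determinations.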

[2] = biological target: T2, Cannabinoid receptor 1 (Homo sapiens, UniProt P21554); assay: Agonist activity at human CB1 receptor; assay type: functional; outline: as §1
[3] = biological target: T1, Cannabinoid receptor 2; assay: Agonist activity at human CB2 receptor; assay type: functional; outline: as §1
[4] = Blood clearance in rat at 1 mg/kg, iv; assay type: ADME, organism-based; parameters: dose 1 mg/kg, route intravenous
Outline: (§2)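 Rats given an intravenous infusion at a target dose of 1 mg free base/kg for pharmacokinetic parameters.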

[5] = biological target: T2, Cannabinoid receptor 1; assay: Agonist activity at human CB1 receptor relative to HU210; assay type: functional; outline: as §1
[6] = Drug level in rat blood at 1 mg/kg, po after 1 hr; assay type: ADME, organism-based; parameters: dose 1 mg/kg, route oral
Outline: (§3)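 Rat blood and brain tissue samples taken from FCA weight-bearing study animals 1 h after a 1 mg/kg oral dose. Compound concentrations measured in each; brain:blood ratio derived from the two concentrations.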

[7] = Tmax in rat at 3 mg/kg, po; assay type: ADME, organism-based; parameters: dose 3 mg/kg, route oral; details: in vivo
Outline: (§4)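 Rats given a single oral dose by gastric gavage, formulated in 1% (w/v) aqueous methylcellulose, at a target dose of 3 mg/kg free base, for pharmacokinetic parameters.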

[8] = Volume of distribution at steady state in rat at 1 mg/kg, iv; assay type: ADME, organism-based; parameters: dose 1 mg/kg, route intravenous; details: in vivo, read-out: Vdss; outline: as §2
[9] = Cmax in rat at 3 mg/kg, po; assay type: ADME, organism-based; parameters: dose 3 mg/kg, route oral; details: in vivo; outline: as §4
[10] = Ratio of drug level in brain to blood in rat at 1 mg/kg, po; assay type: ADME, organism-based; parameters: dose 1 mg/kg, route oral; outline: as §3
[11] = system: Rattus norvegicus; assay: Toxicity in rat assessed as induction of hypothermia up to 300 mg/kg po; assay type: organism-based; parameters: dose 300 mg/kg, route oral; details: in vivo
[12] = Half life in rat at 1 mg/kg, iv; assay type: ADME, organism-based; parameters: dose 1 mg/kg, route intravenous; details: in vivo; outline: as §2
[13] = Drug level in rat brain at 1 mg/kg, po after 1 hr; assay type: ADME, organism-based; parameters: dose 1 mg/kg, route oral; details: read-out: Drug uptake; outline: as §3
[14] = Oral bioavailability in rat at 3 mg/kg; assay type: ADME, organism-based; details: in vivo; outline: as §4
[15] = Cmax in rat brain at 6.6 uM; assay type: ADME, organism-based; parameters: dose 6.6 uM
[16] = biological target: T2, Cannabinoid receptor 1; assay: Agonist activity at human CB1 receptor up to 30 uM; assay type: functional
Outline: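 Human CB1 receptor agonist assay, tested at concentrations up to 30 µM (method per cited reference). Potency reported as pEC50. Efficacy is expressed as a percentage of the efficacy of the full agonist HU210. Values are the mean of at least two determinations.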

[17] = Aqueous solubility of the compound; assay type: physicochemical

T1 sequence (P34972 whole entry): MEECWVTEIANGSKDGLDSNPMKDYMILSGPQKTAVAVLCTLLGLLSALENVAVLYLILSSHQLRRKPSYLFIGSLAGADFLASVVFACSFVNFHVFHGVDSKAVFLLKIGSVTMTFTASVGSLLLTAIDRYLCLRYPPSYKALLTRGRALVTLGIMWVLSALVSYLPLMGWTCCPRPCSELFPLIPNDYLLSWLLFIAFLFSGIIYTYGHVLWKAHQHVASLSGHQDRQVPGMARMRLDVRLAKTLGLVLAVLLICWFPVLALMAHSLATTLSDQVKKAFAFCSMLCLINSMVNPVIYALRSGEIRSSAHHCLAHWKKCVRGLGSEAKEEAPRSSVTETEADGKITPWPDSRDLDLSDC
T2 sequence (P21554 whole entry): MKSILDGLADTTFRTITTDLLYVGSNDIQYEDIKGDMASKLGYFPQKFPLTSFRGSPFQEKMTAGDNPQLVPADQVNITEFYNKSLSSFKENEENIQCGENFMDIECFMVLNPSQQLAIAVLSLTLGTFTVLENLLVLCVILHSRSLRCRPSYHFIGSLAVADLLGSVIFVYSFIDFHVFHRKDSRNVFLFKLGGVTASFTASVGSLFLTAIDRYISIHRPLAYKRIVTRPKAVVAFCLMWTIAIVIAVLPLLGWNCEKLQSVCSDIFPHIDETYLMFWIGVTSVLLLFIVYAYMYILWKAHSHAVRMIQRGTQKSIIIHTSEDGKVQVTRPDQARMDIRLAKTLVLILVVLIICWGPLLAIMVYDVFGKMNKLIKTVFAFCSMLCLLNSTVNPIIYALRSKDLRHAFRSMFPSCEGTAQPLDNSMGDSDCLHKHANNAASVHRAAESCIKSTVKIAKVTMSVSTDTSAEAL

SMILES | Efficacy [1] | EC50 [2] | EC50 [3] | also measured
C[C@@H]1CC[C@H](C)N1c1ccc(-c2cc3ccccc3o2)nn1 | 70% | > 31.6 µM | 0.158 µM | –
COc1ccc(-c2ccc(N3CCOCC3)nn2)c(Cl)c1 | – | > 31.6 µM | > 31.6 µM | –
FC(F)(F)c1ccccc1-c1ccc(N2CCOCC2)nn1 | 78% | > 31.6 µM | 1.26 µM | –
COc1ccccc1-c1ccc(N2CCOCC2)nn1 | 37% | > 31.6 µM | 12.6 µM | –
C[C@@H]1CC[C@H](C)N1c1ccc(-c2cncc3ccccc23)nn1 | 85% | 7.94 µM | 0.01 µM | clearance [4]: 3.42 L/h/kg; Efficacy [5]: 71%; concentration at 1 h [6]: 0.3 µM; Tmax [7]: 54 min; Vd [8]: 1.7 L/kg; Cmax [9]: 0.34 µM; Kp [10]: 1; Activity [11]: Toxic; half-life [12]: 18 min; concentration at 1 h [13]: 0.5 µM; bioavailability [14]: 26%; Cmax at 6.6 µM [15]: 11 µM
FC1(F)CCN(c2ccc(-c3cccc(Cl)c3Cl)nn2)CC1 | 83% | > 31.6 µM | 0.0158 µM | –
c1ccc(COc2cccc(-c3ccc(N4CCOCC4)nn3)c2)cc1 | – | > 31.6 µM | > 31.6 µM | –
Clc1ccccc1-c1ccc(N2CCOCC2)nn1 | 77% | > 31.6 µM | 1.58 µM | –
FC(F)(F)c1cccc(-c2ccc(N3CCOCC3)nn2)c1C(F)(F)F | 75% | > 31.6 µM | 0.158 µM | –
c1ccc(COc2ccccc2-c2ccc(N3CCOCC3)nn2)cc1 | 45% | 3.98 µM | 0.631 µM | Efficacy [5]: 11%
Clc1cccc(-c2ccc(N3CCCCC3)nn2)c1Cl | 86% | > 31.6 µM | 0.00631 µM | –
C[C@@H]1CC[C@H](C)N1c1ccc(-c2c[nH]c3ccccc23)nn1 | 61% | > 31.6 µM | 0.251 µM | –
C[C@@H]1CC[C@H](C)N1c1ccc(-c2cccc3ncccc23)nn1 | 75% | > 31.6 µM | 0.2 µM | –
C[C@@H]1CC[C@H](C)N1c1ccc(-c2cccc3cccnc23)nn1 | 82% | > 31.6 µM | 0.0794 µM | –
FC(F)(F)Oc1ccccc1-c1ccc(N2CCOCC2)nn1 | 55% | > 31.6 µM | 1.26 µM | –
Clc1ccc(Cl)c(-c2ccc(N3CCOCC3)nn2)c1 | 39% | > 31.6 µM | 0.398 µM | –
FC(F)(F)c1cccc(-c2ccc(N3CCOCC3)nn2)c1 | 15% | > 31.6 µM | 1 µM | –
Clc1cccc(-c2ccc(NC3CCOCC3)nn2)c1Cl | – | > 31.6 µM | > 31.6 µM | –

SMILES | Efficacy [1] | EC50 [2] | EC50 [3] | also measured
Cc1cccc(-c2ccc(N3CCOCC3)nn2)c1C | 71% | > 31.6 µM | 2 µM | –
Clc1cccc(-c2ccc(N3CCOCC3)nc2)c1Cl | – | – | – | Activity [16]: inactive
Clc1cccc(-c2cnc(N3CCOCC3)nn2)c1Cl | 78% | – | 0.1 µM | Activity [16]: inactive
C[C@@H]1CC[C@H](C)N1c1ccc(-c2cccc(Cl)c2Cl)nn1 | 83% | 2.51 µM | 0.00126 µM | Efficacy [5]: 57%
Clc1cc(Cl)c(Cl)c(-c2ccc(N3CCOCC3)nn2)c1 | 78% | > 31.6 µM | 0.0501 µM | –
Clc1ccc(-c2ccc(N3CCOCC3)nn2)c(Cl)c1 | – | > 31.6 µM | > 31.6 µM | –
Clc1cccc(-c2ccc(N3CCOCC3)nn2)c1Cl | 76% | > 31.6 µM | 0.0794 µM | Activity [16]: inactive; solubility [17]: 6 µg/mL (≈ 19.3 µM)
Cc1ccc(-c2ccc(N3CCOCC3)nn2)c(Cl)c1 | – | > 31.6 µM | > 31.6 µM | –
Clc1cccc(-c2ccc(NC3CCCCC3)nn2)c1Cl | 69% | > 31.6 µM | 0.2 µM | –
Clc1cccc(-c2ncc(N3CCOCC3)cn2)c1Cl | 92% | – | 0.0501 µM | Activity [16]: inactive; solubility [17]: < 1 µg/mL
C[C@@H]1CC[C@H](C)N1c1ccc(-c2cccc3cnccc23)nn1 | 93% | 20 µM | 0.0398 µM | Efficacy [5]: 52%
O=S1(=O)CCN(c2ccc(-c3cccc(Cl)c3Cl)nn2)CC1 | 89% | > 31.6 µM | 0.631 µM | –
C[C@@H]1C=C[C@H](C)N1c1ccc(-c2cccc(Cl)c2Cl)nn1 | 93% | 6.31 µM | 0.000631 µM | Efficacy [5]: 21%
Cc1ccccc1-c1ccc(N2CCOCC2)nn1 | 38% | > 31.6 µM | 7.94 µM | –
Clc1cccc(-c2cnc(N3CCOCC3)nc2)c1Cl | 67% | – | 0.2 µM | Activity [16]: inactive
Clc1cccc(-c2cnc(N3CCOCC3)cn2)c1Cl | 89% | – | 0.0398 µM | Activity [16]: inactive; solubility [17]: 1 µg/mL (≈ 3.22 µM)
Clc1cccc(-c2ccc(N3CCCC3)nn2)c1Cl | 56% | > 31.6 µM | 0.0251 µM | –
Clc1cccc(-c2ccc(N3CCOCC3)cc2)c1Cl | 86% | – | 0.0398 µM | Activity [16]: inactive
